KCC2 mod: KCC2 (human) Cl- transport modulation; Q9H2X9; KCC2 cells, thallium flux FluoZin-2 fluorescence; B-score of Tl+ flux slope (higher = more flux/activation; lower = inhibition) at 10 µM; 2.2% of 190,000 active; AID 1456;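 active = thallium flux slope and its plate-corrected score both differing from the plate sample mean at a set confidence after two filtering rounds, in either direction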;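 also: slope of fluorescence scaled to starting intensity during 10 to 20 s after thallium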
KCNK3 inh: human KCNK3 channel inhibition, primary screen; O14649; CHO-KCNK3 thallium flux, FluxOR fluorescence; hits give low values; B-score at 10 µM; 0.84% of 340,000 active; AID 602410;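 active = B-score under library mean minus 4 SD, starting fluorescence ratio at most library mean plus 5 SD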;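 also: more negative B-score means stronger inhibition of thallium flux through KCNK3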
Target sequence (O14649 whole entry, looked up): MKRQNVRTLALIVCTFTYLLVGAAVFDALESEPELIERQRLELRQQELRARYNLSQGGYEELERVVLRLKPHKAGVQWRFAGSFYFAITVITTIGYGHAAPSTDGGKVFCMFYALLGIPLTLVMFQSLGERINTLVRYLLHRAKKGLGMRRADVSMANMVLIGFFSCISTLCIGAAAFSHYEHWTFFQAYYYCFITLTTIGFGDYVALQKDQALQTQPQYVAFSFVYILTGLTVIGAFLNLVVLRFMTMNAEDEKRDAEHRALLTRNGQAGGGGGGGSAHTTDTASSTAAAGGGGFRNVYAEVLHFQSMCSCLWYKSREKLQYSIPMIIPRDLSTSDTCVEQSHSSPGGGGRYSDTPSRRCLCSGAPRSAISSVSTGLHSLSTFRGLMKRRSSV
KCNK9 block: inhibitors of human KCNK9 two-pore domain potassium channel; Q9NPC2; HEK293 KCNK9, FluxOR thallium flux fluorescence; hits give low values; B-score at 10 µM; 1.2% of 310,000 active; AID 488922;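 active = ratio B-score over 3 SD below the library mean, with starting fluorescence within 5 SD of its mean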;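 also: negative B-score means less thallium flux so channel inhibition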
Target sequence (Q9NPC2 whole entry, looked up, the tested form may be a part): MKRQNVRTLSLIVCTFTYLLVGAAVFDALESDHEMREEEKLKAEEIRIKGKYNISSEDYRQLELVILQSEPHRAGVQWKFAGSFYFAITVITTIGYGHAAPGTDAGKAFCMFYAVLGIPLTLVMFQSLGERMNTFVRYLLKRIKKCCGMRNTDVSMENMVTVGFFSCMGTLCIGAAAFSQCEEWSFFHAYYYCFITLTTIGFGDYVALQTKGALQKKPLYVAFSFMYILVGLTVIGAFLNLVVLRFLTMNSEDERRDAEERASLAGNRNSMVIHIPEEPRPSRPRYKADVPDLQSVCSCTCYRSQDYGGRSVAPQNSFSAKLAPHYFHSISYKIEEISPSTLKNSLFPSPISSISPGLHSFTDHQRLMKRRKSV
KCNQ1 pot: potentiates or activates the human KCNQ1 potassium channel. AID 2648. CHO-K1 KCNQ1, thallium flux FluxOR fluorescence; hits give high values. 0.35% of 310,000 active. P51787. B-score at 10 µM;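 active = fluorescence ratio B-score, a plate-corrected score, at least three library SD, with initial intensity B-score within 5 SD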
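assay system = CHO-K1 cells stably expressing KCNQ1 | medium = assay buffer, equal DMSO in all wells | timing = 37 °C overnight plating, 90-min dark dye load, 20-min compound pretreatment | measured by = kinetic FluxOR thallium fluorescence, 10-s 1-Hz baseline, 110-s post-stimulus read | measure = fluorescence change relative to baseline, converted to B score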
hERG protect: compounds protecting human hERG from proarrhythmic drug block; 0.51% of 310,000 active; Q12809; activation (rescue from dofetilide block), less the hit threshold, % at 10 µM; CHO-hERG, FluxOR thallium flux, dofetilide IC70 present;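 active = activation above the mean of controls blocked by dofetilide plus 5 SD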;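 also: thallium influx through hERG after potassium depolarization seen as dye fluorescence rise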
KCNQ1 block: inhibitors of human KCNQ1 potassium channel | 1.3% of 310,000 active | CHO-K1 KCNQ1, FluxOR thallium flux fluorescence; hits give high values | B-score at 10 µM | P51787 | AID 2642;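 active = compounds whose thallium flux B-score, printed positive for inhibition, exceeds three library SD while starting fluorescence stays within three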;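 also: channel opened by potassium depolarization with thallium stimulus after 20 min compound exposure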
KCNQ1 inh valid: human KCNQ1 channel inhibition, validation assay. shares compounds with KCNQ1 block. KCNQ1 cell line, FluxOR thallium flux fluorescence. inhibition, % at 10 µM. 93% of 1,600 active. AID 588353;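 active = primary screen active, with duplicate mean exceeding buffer control mean plus 3 SD of buffer wells, cut at about 28% in these data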;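 also: 0% = buffer control ratio and 100% = XE991 inhibitor control ratio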
CHO Tl flux: activity in parental CHO cells lacking KCNQ1; shares compounds with KCNQ1 block; parental CHO-K1, FluxOR thallium flux fluorescence ratio; hits give low values; zero means no signal rise above baseline; fluorescence ratio (Tl flux) at 10 µM; 21% of 1,600 active;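 active = mean of duplicate thallium-flux fluorescence ratios in parental host cells more than 5 SD below the buffer control mean, cut at about 0.38 in these data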;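 also: ratio is peak minus minimum fluorescence divided by baseline fluorescence; actives read low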
KCNQ1 APC inh: human KCNQ1 inhibition validated by electrophysiology. shares compounds with KCNQ1 block. KCNQ1-CHO cells, automated patch clamp current. calls only at 10 µM. 20% of 490 active. AID 624120;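 active = KCNQ1 current drop exceeding 3 SD of negative control wells, seen in both duplicate runs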;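 also: steady state current during a 2 s step from -80 to +40 mV; negative values mean current inhibition and positive values mean potentiation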
KCNQ2 spec: KCNQ1 inhibitor that also blocks rat KCNQ2 channel. shares compounds with KCNQ1 block. KCNQ2 cells, FluxOR thallium flux fluorescence. inhibition, % at 10 µM. 71% of 1,600 active;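 active = mean percent inhibition of the KCNQ2 thallium signal more than 5 SD above the buffer-only control wells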;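 also: KCNQ2 expressed in CHO cells; 0% = buffer control wells and 100% = XE-991 inhibitor control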
KCNQ1 KCNE1 spec: KCNQ1 inhibitor that also blocks human KCNQ1/KCNE1 channel; shares compounds with KCNQ1 block; 77% of 1,600 active; AID 652147; inhibition, % at 10 µM; KCNQ1/KCNE1 cells, FluxOR thallium flux fluorescence;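 active = mean percent inhibition of duplicate wells above the buffer-only control mean plus 3 SD of those controls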;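 also: 0% = buffer only wells and 100% = XE-991 inhibitor control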
KCNK9 block conf: confirmation of human KCNK9 potassium channel inhibitors; shares compounds with KCNK9 block; HEK293 KCNK9 cells, FluxOR thallium flux fluorescence; inhibition, % at 10 µM; 43% of 4,900 active; AID 492992;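 active = thallium signal inhibited by more than 5 SD of the compound-free buffer control wells, on both duplicate plates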;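 also: 0% = assay buffer control wells without compound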
Kir2-1 spec: tests whether KCNK9 modulators also affect mouse Kir2.1. shares compounds with KCNK9 block. Kir2.1 cells, FluxOR thallium flux fluorescence. inhibition, % at 10 µM. 4% of 4,900 active. AID 492993;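 active = thallium signal drop more than 5 SD beyond the mean of the no-compound control wells, seen in both duplicate plates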;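 also: signal is fluorescence rise after thallium addition divided by baseline fluorescence; plate controls were assay buffer only for no effect and full block by chlorpromazine control for full effect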
KCNK9 uninduced: non-induced cell nonspecific activity of KCNK9 modulators; shares compounds with KCNK9 block; non-induced KCNK9-HEK293, FluxOR thallium flux; inhibition, % at 10 µM; 40% of 4,900 active; AID 492997;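 active = thallium signal drop beyond 5 SD of the untreated control mean, on both duplicate plates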;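 also: plate controls were buffer only IC0 wells for no effect and SID17386958 at its maximal inhibitory level for full effect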
KCNK3 inh conf: confirmation of human KCNK3 two-pore domain potassium channel inhibitors | shares compounds with KCNK3 inh | CHO-KCNK3 thallium flux, FluxOR fluorescence; 0% buffer, 100% carvedilol maximal block | ratio percent of control, % at 10 µM | 99% of 2,400 active | AID 651638;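 active = ratio percent of control, averaged over triplicates, above buffer control mean plus 5 SD, cut at about 64% in these data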;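 also: ratio is the fluorescence rise from min to max over baseline after thallium stimulus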
KCNK3 uninduced: counter-screen for KCNK3 inhibitors: effect in non-induced cells; shares compounds with KCNK3 inh; non-induced KCNK3 parental cells, FluxOR thallium flux; hits give low values; thallium flux ratio (lower = more inhibition) at 10 µM; 40% of 2,400 active; AID 651747;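 active = thallium flux ratio, averaged over three wells, more than 5 SD below the buffer control mean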;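 also: host cells are CHO cells without KCNK3 induction; ratio is peak minus trough fluorescence over baseline then normalized to buffer controls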
The depositor's hits bear a star; i = inactive; . = no result shown; + = active, no number. Shown are actives, neighbours in structure and some others; about 4.1% of the full set was active somewhere.

SMILES	KCC2 mod	KCNK3 inh	KCNK9 block	KCNQ1 pot	hERG protect	KCNQ1 block	KCNQ1 inh valid	CHO Tl flux	KCNQ2 spec	KCNQ1 KCNE1 spec	KCNK3 inh conf	KCNK3 uninduced	others
COc1ccc(/C=N/NC(=O)c2cc(-c3ccccc3)nc3ccccc23)cc1O	.	i	i	i	-14.3	i	.	.	.	.	.	.
c1ccc(-c2nc(-c3nccc4ccccc34)oc2-c2ccccc2)cc1	-0.0565	i	i	i	-9.0	i	.	.	.	.	.	.	KCNK9 block conf=i;Kir2-1 spec=i;KCNK9 uninduced=i
CC(C)Cc1nc(N2CCN(C(=O)c3ccco3)CC2)c(C#N)c2c1CCCC2	.	-10.2*	-16*	i	-8.9	11*	116.0*	0.318*	116.7%*	i	66.0*	i	KCNK9 block conf=34.0%*;Kir2-1 spec=i;KCNK9 uninduced=28.5%*
CCOc1ccc(OCCOC(=O)C2CCN(S(=O)(=O)c3ccc(C)c(C)c3)CC2)cc1	.	i	i	i	-12.7	i	.	.	.	.	.	.	KCNK9 block conf=i;Kir2-1 spec=i;KCNK9 uninduced=i
CCOC(=O)Nc1nc(-c2ccccc2)c(C(=O)c2ccc(Cl)cc2)s1	0.549	-8.74*	-14.6*	i	-11.6	7*	97.5*	0.362*	94.0%*	171.0%*	124.7*	0.159*	KCNK9 block conf=39.5%*;Kir2-1 spec=i;KCNK9 uninduced=42.0%*
COc1ccc(C(=O)O)cc1S(=O)(=O)NCCN(C)C	0.388	i	i	i	-6.5	i	.	.	.	.	.	.
COc1cc(/C=C2\C(=N)N3N=CSC3=NC2=O)ccc1OS(=O)(=O)c1ccccc1	.	i	i	i	-30.2	i	.	.	.	.	.	.
CN(C)S(=O)(=O)c1cccc(C(=O)Nc2cc(Cl)cc(Cl)c2)c1	0.358	-12.7*	i	i	-10.0	7*	67.0*	0.487	110.0%*	i	125.7*	i
CCOc1cc(/C=C2\C(=N)N3N=CSC3=NC2=O)ccc1OS(=O)(=O)c1ccccc1	.	i	i	i	-31.6	i	.	.	.	.	.	.	KCNK9 block conf=i;Kir2-1 spec=i;KCNK9 uninduced=i
O=C(c1ccc(CSc2nc3ccncc3[nH]2)cc1)N1CCN(c2cccc(Cl)c2)CC1	-1.93	-11*	i	i	-19.7	13*	134.5*	0.315*	111.0%*	193.0%*	134.0*	0.148*
CC(C)Oc1cccc(C(=O)C2CCCN(C(=O)c3noc4c3CCCC4)C2)c1 (stereo not drawn)	-2.28	i	i	i	-6.5	i	.	.	.	.	.	.	KCNK9 block conf=i;Kir2-1 spec=i;KCNK9 uninduced=i
c1ccc(N2CCN(c3nc(NCc4ccco4)c4ccccc4n3)CC2)cc1	.	-12*	i	i	-26.0	12*	144.0*	0.352*	114.3%*	192.0%*	139.7*	0.11*
O=[N+]([O-])c1c(Nc2ccccc2O)cc(Cl)c2nonc12	.	-12.2*	i	i	-34.6	21*	183.5*	0.2*	151.3%*	+	154.3*	0.0763*
O=C(Nc1ccc(Br)cc1)C1CCN(C(=O)c2ccc(F)cc2)CC1	-2.15	i	i	i	-5.0	i	.	.	.	.	.	.	KCNK9 block conf=i;Kir2-1 spec=i;KCNK9 uninduced=i
COc1ccc(CCNC(C(=O)Nc2cc(C)cc(C)c2)c2ccccc2)cc1 (stereo not drawn)	.	-14*	i	i	-15.6	12*	87.5*	0.369*	122.3%*	143.5%*	117.7*	0.139*
Cc1cccc(NC(=O)C23CCC(C)(C2Br)C3(C)C)c1 (stereo not drawn)	0.0288	i	i	i	-8.7	i	.	.	.	.	.	.	KCNK9 block conf=i;Kir2-1 spec=i;KCNK9 uninduced=i
CCC1(CC)NC(=O)N(CC(=O)Nc2ccc(C)cc2C)C1=O	.	i	.	.	.	.	.	.	.	.	.	.
COc1cccc(-c2cc(C(F)(F)F)nc(-n3cc(Cl)cn3)n2)c1	-0.346	i	i	i	-5.5	i	.	.	.	.	.	.
Cc1ccn2cc(-c3cccc(NC(=O)c4cccs4)c3)nc2c1	0.563	-11.1*	i	i	-24.2	8*	57.5*	0.435	i	82.0%*	96.0*	i
COc1cc(C)ccc1NC(=O)Cc1csc(NC(=O)Nc2ccccc2OC)n1	.	-13*	-8.83*	i	-21.7	17*	115.0*	0.49	121.3%*	171.5%*	133.3*	i	KCNQ1 APC inh=i;KCNK9 block conf=28.0%*;Kir2-1 spec=i;KCNK9 uninduced=24.0%*
Fc1cccc(NC(=S)N2CCn3cccc3C2c2cccnc2)c1 (stereo not drawn)	0	i	i	i	-18.1	i	.	.	.	.	.	.
COc1ccc(OCCSc2nnc(C)n2-c2ccccc2)cc1	-0.0603	i	i	i	-6.3	i	.	.	.	.	.	.	KCNK9 block conf=i;Kir2-1 spec=i;KCNK9 uninduced=i
CCOc1ccc(C(=O)Nc2cccc(-c3nc4cccnc4o3)c2)cc1Cl	0.00431	-10*	-16.4*	i	-18.4	9*	135.0*	0.472	110.3%*	189.5%*	125.3*	i	KCNQ1 APC inh=i;KCNK9 block conf=45.5%*;Kir2-1 spec=i;KCNK9 uninduced=i
CCn1c(N2CCN(S(=O)(=O)c3ccc(F)cc3)CC2)nc2ccccc21	-1.09	i	i	i	-6.1	i	.	.	.	.	.	.
Fc1ccc(C2c3cccn3CCN2C(=S)Nc2cccc(F)c2)cc1 (stereo not drawn)	0.395	-10.2*	-7.53*	i	-16.0	9*	118.5*	0.388	116.0%*	182.5%*	134.7*	0.151*	KCNQ1 APC inh=+

Screens deposited in PubChem BioAssay by several laboratories.
